# Laboratory results as given in ChEMBL document CHEMBL1944507, “Structure-activity relationships for amide-, carbamate-, and urea-linked analogues of the tuberculosis drug (6S)-2-nitro-6-{[4-(trifluoromethoxy)benzyl]oxy}-6,7-dihydro-5H-imidazo[2,1-b][1,3]oxazine (PA-824)” (J Med Chem, 2012).
# Assays:
# [1] = Kinetic solubility of the compound in water at pH 7 by HPLC analysis; format: physicochemical; conditions: read-out: Kinetic_solubility
# [2] = tested on: Mycobacterium tuberculosis; assay: Antimicrobial activity against Mycobacterium tuberculosis infected in BALB/c mouse assessed as fold reduction in lung CFU at 100 mg/kg, po administered 11 days after post infection qd for 5 days per week for 3 weeks relative to PA-824; format: functional
# How it was run: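 Groups of 7 M. tb-infected BALB/c mice dosed orally at 100 mg/kg daily, 5 days/week for 3 weeks, starting on day 11 postinfection. Readout is the average lung CFU reduction in treated mice divided by the average CFU reduction in mice given the reference nitroimidazooxazine.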
# [3] = Metabolic stability of the compound in human liver microsomes assessed as compound remaining after 1 hr; format: ADME, Microsome; conditions: read-out: Stability
# How it was run: (§1)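 Pooled human or CD-1 mouse liver microsomes incubated with compound for 1 h. Percentage of compound remaining calculated from analyte/internal standard peak area ratios.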
# [4] = Metabolic stability of the compound in CD-1 mouse liver microsomes assessed as compound remaining after 1 hr; format: ADME, Microsome; conditions: read-out: Stability; how it was run: as §1
# [5] = Cmax in CD-1 mouse lung at 40 mg/kg, po; format: ADME, organism-based; parameters: dose 40 mg/kg, route oral
# How it was run: (§2)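 CD-1 mice given a single oral dose of 40 mg/kg, suspended in 0.5% carboxymethylcellulose/0.08% Tween 80 in water. Plasma and lung samples quantified by LC-MS/MS. AUC extrapolated to infinity. Lung/plasma ratio is lung AUC divided by plasma AUC.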
# [6] = AUC (0 to infinity) in CD-1 mouse lung at 40 mg/kg, po; format: ADME, organism-based; parameters: dose 40 mg/kg, route oral, time infinity; how it was run: as §2
# [7] = Ratio AUC (0 to infinity) in CD-1 mouse lung to AUC (0 to infinity) in CD-1 mouse plasma at 40 mg/kg, po; format: ADME, organism-based; parameters: dose 40 mg/kg, route oral; conditions: read-out: Ratio AUC; how it was run: as §2
# [8] = Half life in CD-1 mouse plasma at 40 mg/kg, po; format: ADME, organism-based; parameters: dose 40 mg/kg, route oral; how it was run: as §2
# [9] = AUC (0 to infinity) in CD-1 mouse plasma at 40 mg/kg, po; format: ADME, organism-based; parameters: dose 40 mg/kg, route oral, time infinity; how it was run: as §2
# [10] = Cmax in CD-1 mouse plasma at 40 mg/kg, po; format: ADME, organism-based; parameters: dose 40 mg/kg, route oral; how it was run: as §2
# [11] = tested on: Mycobacterium tuberculosis; assay: Antimicrobial activity against Mycobacterium tuberculosis infected in BALB/c mouse assessed as fold reduction in lung CFU at 100 mg/kg, po administered 70 days after post infection qd for 5 days per week for 3 weeks relative to OPC-67683; format: functional
# How it was run: (§3)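 Chronic infection model in M. tb-infected BALB/c mice: oral dosing at 100 mg/kg daily, 5 days/week for 3 weeks, beginning about 70 days postinfection. Result expressed as fold lung CFU reduction relative to the reference drug.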
# [12] = Half life in CD-1 mouse lung at 40 mg/kg, po; format: ADME, organism-based; parameters: dose 40 mg/kg, route oral; how it was run: as §2
# [13] = tested on: Mycobacterium tuberculosis; assay: Antimicrobial activity against Mycobacterium tuberculosis infected in chronic BALB/c mouse infection model assessed as fold reduction in lung CFU at 100 mg/kg, po dministered 50 days after post infection qd for 5 days per week for 3 weeks; format: functional
# [14] = tested on: Mycobacterium tuberculosis; assay: Antimicrobial activity against Mycobacterium tuberculosis infected in BALB/c mouse assessed as fold reduction in lung CFU at 100 mg/kg, po administered 70 days after post infection qd for 5 days per week for 3 weeks; format: functional; how it was run: as §3
# Salmonella typhimurium [15] = assay: Induction of mutagenesis in Salmonella Typhimurium TA98 in absence of rat liver S9 fraction by Ames test; format: toxicity, organism-based; conditions: salmonella enterica subsp. enterica serovar typhimurium
# How it was run: (§4)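 MicroAmes reverse mutation screen in Salmonella TA98 and TA100, preincubated with and without rat liver S9, at 0.25-250 μg/well.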
# Salmonella typhimurium [16] = assay: Induction of mutagenesis in Salmonella Typhimurium TA100 in absence of rat liver S9 fraction by Ames test; format: toxicity, organism-based; conditions: salmonella enterica subsp. enterica serovar typhimurium; how it was run: as §4
# [17] = Thermodynamic solubility of the compound at pH 7.4; format: physicochemical; conditions: buffer, read-out: Therm_solubility
# [18] = Plasma protein binding in human at 10 uM; format: ADME, cell-free; conditions: read-out: PPB (converted)
# How it was run: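 Human plasma protein binding measured by equilibrium dialysis, with overnight incubation of compound at 10 μM containing 1% DMSO.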
# [19] = Octanol-water partition coefficient, log P of the compound by shake-flask method; format: physicochemical
# How it was run: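 Octanol-water partition coefficient measured by the shake-flask method.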
# Salmonella typhimurium [20] = assay: Induction of mutagenesis in Salmonella Typhimurium TA98 in presence of rat liver S9 fraction by Ames test; format: toxicity, organism-based; conditions: salmonella enterica subsp. enterica serovar typhimurium; how it was run: as §4
# [21] = Thermodynamic solubility of the compound at pH 1; format: physicochemical; conditions: buffer, read-out: Therm_solubility
# Salmonella typhimurium [22] = assay: Induction of mutagenesis in Salmonella Typhimurium TA100 in presence of rat liver S9 fraction by Ames test; format: toxicity, organism-based; conditions: salmonella enterica subsp. enterica serovar typhimurium; how it was run: as §4
compound,measurement,setting,value
O=C(N[C@@H]1COc2nc([N+](=O)[O-])cn2C1)c1ccc(OC(F)(F)F)cc1,solubility kinetic,[1],109 µg/mL
CN(C(=O)c1ccc(OC(F)(F)F)cc1)[C@@H]1COc2nc([N+](=O)[O-])cn2C1,solubility kinetic,[1],17 µg/mL
O=[N+]([O-])c1cn2c(n1)OC[C@@H](NS(=O)(=O)c1ccc(OC(F)(F)F)cc1)C2,solubility kinetic,[1],6.1 µg/mL
CN([C@@H]1COc2nc([N+](=O)[O-])cn2C1)S(=O)(=O)c1ccc(OC(F)(F)F)cc1,solubility kinetic,[1],15 µg/mL
O=C(CN[C@@H]1COc2nc([N+](=O)[O-])cn2C1)c1ccc(OC(F)(F)F)cc1,solubility kinetic,[1],21 µg/mL
O=C(Nc1ccc(OC(F)(F)F)cc1)N[C@@H]1COc2nc([N+](=O)[O-])cn2C1,solubility kinetic,[1],93 µg/mL
O=C(N[C@@H]1COc2nc([N+](=O)[O-])cn2C1)OCc1ccc(-c2ccc(OC(F)(F)F)cc2)cc1,solubility kinetic,[1],0.67 µg/mL
O=C(Nc1cccc(-c2ccc(OC(F)(F)F)cc2)c1)N[C@@H]1COc2nc([N+](=O)[O-])cn2C1,fold change (FC),[2],<0.01
same,remaining at 1 h,[3],86%
same,solubility kinetic,[1],3 µg/mL
same,remaining at 1 h,[4],88%
O=C(Nc1ccc(-c2ccc(OC(F)(F)F)cc2)cc1)N[C@@H]1COc2nc([N+](=O)[O-])cn2C1,Cmax,[5],4700 ng/mL
same,AUC(0-inf),[6],> 60000 ng·h/mL
same,Kp,[7],> 9
same,fold change (FC),[2],1
same,half-life,[8],6.3 h
same,remaining at 1 h,[3],91%
same,AUC(0-inf),[9],6610 ng·h/mL
same,solubility kinetic,[1],0.17 µg/mL
same,remaining at 1 h,[4],90%
same,Cmax,[10],480 ng/mL
O=C(NCc1ccc(-c2ccc(OC(F)(F)F)cc2)cc1)N[C@@H]1COc2nc([N+](=O)[O-])cn2C1,solubility kinetic,[1],0.94 µg/mL
O=C(Nc1cccc(-c2ccc(OC(F)(F)F)cc2)c1)O[C@@H]1COc2nc([N+](=O)[O-])cn2C1,fold change (FC),[2],3.4
same,remaining at 1 h,[3],88%
same,solubility kinetic,[1],0.07 µg/mL
same,remaining at 1 h,[4],93%
O=C(Nc1cccc(-c2ccc(C(F)(F)F)nc2)c1)O[C@@H]1COc2nc([N+](=O)[O-])cn2C1,fold change (FC),[2],0.02
same,remaining at 1 h,[3],89%
same,solubility kinetic,[1],5.8 µg/mL
same,remaining at 1 h,[4],80%
O=C(Nc1ccc(-c2ccc(OC(F)(F)F)cc2)cc1)O[C@@H]1COc2nc([N+](=O)[O-])cn2C1,Cmax,[5],6900 ng/mL
same,AUC(0-inf),[6],> 136000 ng·h/mL
same,Kp,[7],> 3
same,fold change (FC),[11],0.35
same,fold change (FC),[2],5
same,half-life,[8],62.3 h
same,remaining at 1 h,[3],100%
same,AUC(0-inf),[9],44900 ng·h/mL
same,remaining at 1 h,[4],98%
same,Cmax,[10],520 ng/mL
O=C(NCc1ccc(-c2ccc(OC(F)(F)F)cc2)cc1)O[C@@H]1COc2nc([N+](=O)[O-])cn2C1,solubility kinetic,[1],0.34 µg/mL
O=C(O[C@@H]1COc2nc([N+](=O)[O-])cn2C1)N1CC[C@H](Oc2ccc(OC(F)(F)F)cc2)C1,solubility kinetic,[1],21 µg/mL
O=C(O[C@@H]1COc2nc([N+](=O)[O-])cn2C1)N1CCC(Oc2ccc(C(F)(F)F)nc2)CC1,solubility kinetic,[1],94 µg/mL
CN(Cc1ccc(OC(F)(F)F)cc1)C1CCN(C(=O)O[C@@H]2COc3nc([N+](=O)[O-])cn3C2)CC1,solubility kinetic,[1],11 µg/mL
O=C(COc1ccc(-c2ccc(OC(F)(F)F)cc2)cc1)N[C@@H]1COc2nc([N+](=O)[O-])cn2C1,solubility kinetic,[1],0.96 µg/mL
O=C(Cc1ccc(-c2ccc(OC(F)(F)F)cc2)cc1)N[C@@H]1COc2nc([N+](=O)[O-])cn2C1,solubility kinetic,[1],1.8 µg/mL
O=C(CO[C@@H]1COc2nc([N+](=O)[O-])cn2C1)Nc1ccc(OC(F)(F)F)cc1,fold change (FC),[2],0.33
same,remaining at 1 h,[3],100%
same,solubility kinetic,[1],68 µg/mL
same,remaining at 1 h,[4],85%
CN(C(=O)N(C)[C@@H]1COc2nc([N+](=O)[O-])cn2C1)c1ccc(OC(F)(F)F)cc1,solubility kinetic,[1],38 µg/mL
O=[N+]([O-])c1cn2c(n1)OC[C@@H](NC(=S)Nc1ccc(OC(F)(F)F)cc1)C2,solubility kinetic,[1],12 µg/mL
O=C(NCc1ccc(OC(F)(F)F)cc1)N[C@@H]1COc2nc([N+](=O)[O-])cn2C1,solubility kinetic,[1],32 µg/mL
O=C(Nc1ccc(OC(F)(F)F)cc1)O[C@@H]1COc2nc([N+](=O)[O-])cn2C1,Cmax,[5],3800 ng/mL
same,AUC(0-inf),[6],43300 ng·h/mL
same,half-life,[12],4.1 h
same,Kp,[7],1.5
same,fold change (FC),[11],0.02
same,fold change (FC),[2],0.39
same,half-life,[8],9.8 h
same,remaining at 1 h,[3],88%
same,AUC(0-inf),[9],28500 ng·h/mL
same,solubility kinetic,[1],5.4 µg/mL
same,remaining at 1 h,[4],89%
same,Cmax,[10],1400 ng/mL
CN(C(=O)O[C@@H]1COc2nc([N+](=O)[O-])cn2C1)c1ccc(OC(F)(F)F)cc1,fold change (FC),[2],5.3
same,remaining at 1 h,[3],37%
same,solubility kinetic,[1],18 µg/mL
same,remaining at 1 h,[4],1%
O=C(NCc1ccc(OC(F)(F)F)cc1)O[C@@H]1COc2nc([N+](=O)[O-])cn2C1,solubility kinetic,[1],10 µg/mL
C[C@]1(COc2ccc(N3CCC(Oc4ccc(OC(F)(F)F)cc4)CC3)cc2)Cn2cc([N+](=O)[O-])nc2O1,fold change (FC),[13],3
same,fold change (FC),[14],3
O=C(COc1ccc(OC(F)(F)F)cc1)N[C@@H]1COc2nc([N+](=O)[O-])cn2C1,solubility kinetic,[1],43 µg/mL
O=[N+]([O-])c1cn2c(n1)OC[C@@H](NCc1ccc(OC(F)(F)F)cc1)C2,solubility kinetic,[1],131 µg/mL
O=[N+]([O-])c1cn2c(n1)OC[C@@H](OCc1ccc(OC(F)(F)F)cc1)C2 [PRETOMANID],Activity,Salmonella typhimurium [15],Non-toxic
same,Activity,Salmonella typhimurium [16],Non-toxic
same,solubility thermodynamic,[17],30 µM
same,fraction unbound at 10 µM,[18],0.06
same,logP,[19],2.52
same,Activity,Salmonella typhimurium [20],Non-toxic
same,fold change (FC),[14],2
same,solubility thermodynamic,[21],30 µM
same,Activity,Salmonella typhimurium [22],Non-toxic
